SENP8 block-1: inhibitors of human SENP8 protease | Q96LD8 | purified SENP8, Z-RLRGG-aminoluciferin cleavage, luminescence | inhibition, % at 10 µM | actives 1.2% (n = 330,000) | AID 2540; in the data active = inhibition above about 50%
Target sequence (Q96LD8 whole entry, looked up): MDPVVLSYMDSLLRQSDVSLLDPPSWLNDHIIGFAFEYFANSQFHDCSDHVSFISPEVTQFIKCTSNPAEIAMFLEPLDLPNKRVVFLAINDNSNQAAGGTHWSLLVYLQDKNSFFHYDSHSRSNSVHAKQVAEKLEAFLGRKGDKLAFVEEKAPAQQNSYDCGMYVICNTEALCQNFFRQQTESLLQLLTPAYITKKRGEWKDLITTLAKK
SENP8 block-2: inhibitors of human SENP8 protease | inhibition, % at 20 µM | recombinant SENP8, Nedd8 substrate fluorescence | Q96LD8 | actives 0.64% (n = 360,000); in the data active = inhibition mostly above about 40%, no sharp cut-off; inactive = mostly below about 27%
SENP1 inh: inhibitors of human SENP1 SUMO protease catalytic domain; Q9P0U3; recombinant SENP1 catalytic domain, CyPet-SUMO1-YPet FRET cleavage; inhibition, % at 10 µM; actives 0.21% (n = 360,000); AID 624204;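 active = inhibition at least 30% at 10 µM, raw YFP signal under a set limit, fluorescence ratio 0.5 to 1.5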
Target sequence (Q9P0U3 419-644 limits assumed): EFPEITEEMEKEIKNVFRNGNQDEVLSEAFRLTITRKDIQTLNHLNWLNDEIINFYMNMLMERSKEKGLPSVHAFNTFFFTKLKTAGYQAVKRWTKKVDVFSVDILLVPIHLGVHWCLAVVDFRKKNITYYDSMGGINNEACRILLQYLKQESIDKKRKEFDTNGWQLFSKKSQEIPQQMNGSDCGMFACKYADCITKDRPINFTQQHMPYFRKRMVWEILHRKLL
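Assay system – human recombinant His6-tagged SENP1 catalytic domain enzyme · Input – SENP1 enzyme, 20 pM final · Buffer or medium – Tris pH 8 buffer plus EDTA, NaCl, BME, BSA, NP40, catalase · Schedule – 50 min reaction at room temperature · Technique – FRET read of cyan and yellow fluorescence · Control set – no-enzyme wells low, DMSO-plus-enzyme wells high control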
UCH37 DUB inh: blocks the human deubiquitinase UCH37; Q9Y5K5; purified proteasome/UCH37, Ub-AMC cleavage fluorescence; inhibition, % (no concentration beside the values); actives 0.33% (n = 330,000); AID 588478;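 active = mean inhibition over replicate wells above about 20%, limit read from the data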
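Material: human UCH37 enzyme supplied as purified proteasome complex. Measure: % inhibition of Ub-AMC cleavage fluorescence. Medium: pH 7.4 Tris-HCl (50 mM) with ovalbumin, ATP-MgCl2, DTT. Times: 30 min preincubation with enzyme, 25 min cleavage at room temperature. Detection: AMC fluorescence intensity at 355/460 nm.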
SENP7 block: SENP7 protease inhibition. inhibition, % at 5 µM. recombinant SENP7, Z-RLRGG-aminoluciferin luminescence, 40 min. Q9BQF6. actives 1.5% (n = 330,000);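 active = inhibition above about 50% at the single test dose, limit read from the data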
SENP6 block: SENP6 protease inhibition; Q9GZR1; Recombinant SENP6 catalytic domain, aminoluciferin luminescence; inhibition, % at 10 µM; actives 1.8% (n = 330,000); AID 2599;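 active = inhibition above about 50% at the single tested dose, limit read from the data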
SENP8 conf-1: confirmation of human SENP8 protease inhibitors; shares compounds with SENP7 block; Recombinant SENP8, Z-RLRGG-aminoluciferin luminescence, 60 min; inhibition, % at 12.5 µM; actives 40% (n = 6,200); AID 488912;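 active = mean inhibition across replicates above about 50%, limit read from the data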
SENP6 confirm: confirmation of human SENP6 protease inhibitors | inhibition, % at 12.5 µM | shares compounds with SENP7 block | recombinant SENP6, Z-RLRGG-aminoluciferin luminescence | actives 58% (n = 6,200) | AID 488915
SENP7 confirm: human SENP7 inhibition, confirmed. shares compounds with SENP7 block. recombinant SENP7, Z-RLRGG-aminoluciferin luminescence, 40 min. inhibition, % at 12.5 µM. actives 69% (n = 6,200). AID 488917
Casp3 select: caspase-3 inhibition (SENP selectivity assay); shares compounds with SENP7 block; purified caspase-3, Z-DEVD-aminoluciferin luminescence, 60 min; inhibition, % at 12.5 µM; actives 60% (n = 6,200); AID 488918;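 active = mean inhibition above about 50%, limit read from the data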
Target sequence (P42574 28-227 limits assumed): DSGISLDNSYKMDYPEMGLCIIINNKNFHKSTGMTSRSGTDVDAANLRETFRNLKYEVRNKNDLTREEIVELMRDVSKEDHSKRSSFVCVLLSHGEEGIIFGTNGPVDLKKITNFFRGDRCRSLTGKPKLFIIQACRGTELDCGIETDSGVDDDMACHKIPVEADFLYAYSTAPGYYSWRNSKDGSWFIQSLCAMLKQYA
SENP luc ctr: luminescence interference (SENP counter-screen). shares compounds with SENP7 block. Pre-incubated SENP8/Z-RLRGG-aminoluciferin, luciferase luminescence interference. actives 39% (n = 6,200). AID 488919. inhibition, % at 12.5 µM;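 active = mean inhibition above about 50% when retested at one dose, limit read from the data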
UCH37 reconfirm: UCH37 Ub-AMC cleavage inhibition, confirmed | Proteasome-bound UCH37, Ub-AMC cleavage fluorescence | inhibition, % at 20 µM | actives 27% (n = 480) | shares compounds with UCH37 DUB inh;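 active = average inhibition over replicates above about 50%, so the earlier screening hit is confirmed, limit read from the data; inactive = the rest, counted as false positives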;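 also: based on cleavage rate fitted by regression over a 30 min kinetic read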
SENP8 conf-2: confirmation of human SENP8 protease inhibitors; shares compounds with SENP8 block-2; purified SENP8, Nedd8-AMC/pro-Nedd8 cleavage fluorescence, 30 min; inhibition, % at 25 µM; actives 15% (n = 1,400); AID 624319; in the data active = inhibition mostly above about 39%, no sharp cut-off; inactive = mostly below about 34%
Of the large screens only hits and unclear results are named; the others gave an inactive call (follow-up assays come after a bar, where shown). Compounds with a hit are over-represented: about 2.6% of the library has one in this group of screens.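 The calls were made as follows, unless noted: active = mean inhibition above about 50% in the one-dose retest (limit read from the data); inactive = the rest.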

O=C1C(Cl)=C(N2CCCCC2)C(=O)C(Cl)=C1c1cnc(N2CCCCC2)s1	none
Nc1ccc(N2CCOCC2)c2nonc12	SENP8 block-2 69, SENP6 block 60 | SENP8 conf-1 inactive | SENP6 confirm inactive | SENP7 confirm inactive | Casp3 select inactive | SENP luc ctr inactive | SENP8 conf-2 78
CN(C)c1ccc(N/C=C/C(=O)c2ccco2)cc1	SENP8 block-1 90, SENP8 block-2 45, SENP1 inh 71, SENP7 block 96, SENP6 block 96 | SENP8 conf-1 inactive | SENP6 confirm 94 | SENP7 confirm 101 | Casp3 select 95 | SENP luc ctr inactive | SENP8 conf-2 inactive
CC(=O)N1N=C(c2ccccc2)OC1c1ccc([N+](=O)[O-])s1 (stereo not drawn)	SENP8 block-2 61, SENP6 block 66 | SENP8 conf-1 inactive | SENP6 confirm inactive | SENP7 confirm inactive | Casp3 select inactive | SENP luc ctr inactive | SENP8 conf-2 39
O=C(COC(=O)c1ccc([N+](=O)[O-])s1)NNC(=O)c1ccccc1	SENP8 block-1 75, SENP8 block-2 48, UCH37 DUB inh 80, SENP6 block 70 | SENP8 conf-1 inactive | SENP6 confirm 88 | SENP7 confirm inactive | Casp3 select inactive | SENP luc ctr inactive | UCH37 reconfirm inactive | SENP8 conf-2 86
O=C(c1ccc([N+](=O)[O-])o1)N1CCc2ccccc21	SENP8 block-2 48, SENP6 block 52 | SENP8 conf-1 inactive | SENP6 confirm 52 | SENP7 confirm inactive | Casp3 select 59 | SENP luc ctr inactive | SENP8 conf-2 inactive
Cc1cc(SCC(=O)NN=Cc2ccc(O)cc2O)nc2ccccc12	none (no result: SENP8 block-1, SENP8 block-2, SENP1 inh, SENP7 block, SENP6 block)
COc1ccc(CC(=O)Nc2ccc(C(C)=NNC(=O)c3ccc(Br)o3)cc2)cc1	none (no result: SENP8 block-1, SENP8 block-2, SENP1 inh, SENP7 block, SENP6 block)
CC(=NOCC(=O)NCC(F)(F)F)c1cc2ccccc2o1	none (no result: SENP8 block-1, SENP8 block-2, SENP1 inh, SENP7 block, SENP6 block)
COC(=O)c1ccc(NC(=O)C(=O)c2cccn2C)cc1	SENP8 block-1 93, SENP8 block-2 30, SENP7 block 95, SENP6 block 95 | SENP8 conf-1 94 | SENP6 confirm 97 | SENP7 confirm 102 | Casp3 select 97 | SENP luc ctr 80 | SENP8 conf-2 inactive
COc1ccc(OC)c(N/C=C/C(=O)c2ccc(OC)c(OC)c2)c1	none
CCOC(=O)NN=Cc1ccc(OC/C=C/c2ccccc2)c(OC)c1	none (no result: SENP8 block-1, SENP8 block-2, SENP1 inh, SENP7 block, SENP6 block)
Cc1ccc(C=NNc2cccc3cccnc23)c(O)c1	none (no result: SENP8 block-1, SENP8 block-2, SENP1 inh, SENP7 block, SENP6 block)
CC(Oc1cccc2cccnc12)C(=O)NN=Cc1ccccc1 (stereo not drawn)	none (no result: SENP8 block-1, SENP8 block-2, SENP1 inh, SENP7 block, SENP6 block)
CC(NC(=O)COC(=O)c1ccc([N+](=O)[O-])s1)c1ccccc1 (stereo not drawn)	SENP8 block-1 62, SENP8 block-2 41, UCH37 DUB inh 33, SENP6 block 76 | SENP8 conf-1 inactive | SENP6 confirm inactive | SENP7 confirm inactive | Casp3 select inactive | SENP luc ctr inactive | UCH37 reconfirm inactive | SENP8 conf-2 81
CCOc1ccc(NC(=S)Nc2ccc(OCC)cc2)cc1	none
COc1ccc(S(=O)(=O)Oc2ccc3cccc(N)c3c2)cc1	SENP8 block-1 84, SENP8 block-2 56, SENP6 block 86 | SENP8 conf-1 inactive | SENP6 confirm inactive | SENP7 confirm inactive | Casp3 select inactive | SENP luc ctr inactive | SENP8 conf-2 inactive
NC(=O)c1ccccc1OCC(=O)Nc1ccc2c(c1)CCC2	none
O=S(=O)(NN=Cc1c(F)cccc1Cl)c1ccccc1	none (no result: SENP8 block-1, SENP8 block-2, SENP1 inh, SENP7 block, SENP6 block)
CSc1nnc(-c2ccccc2N=Cc2c(C)[nH]n(-c3ccc4ccccc4c3)c2=O)c(=O)[nH]1	SENP8 block-1 53, SENP8 block-2 41, SENP6 block 78 | SENP8 conf-1 inactive | SENP6 confirm 63 | SENP7 confirm inactive | Casp3 select 67 | SENP luc ctr 68 | SENP8 conf-2 inactive
COc1ccc(NC(=S)Nc2ccc3nsnc3c2)cc1	SENP8 block-1 95, SENP8 block-2 52, UCH37 DUB inh 40, SENP7 block 89, SENP6 block 96 | SENP8 conf-1 inactive | SENP6 confirm 90 | SENP7 confirm 84 | Casp3 select inactive | SENP luc ctr inactive | UCH37 reconfirm inactive | SENP8 conf-2 71
CC1=NN(c2ccc(Cl)cc2)C(=O)C1C(c1ccccc1O)c1c(C)[nH]n(-c2ccc(Cl)cc2)c1=O (stereo not drawn)	SENP8 block-2 95, SENP7 block 92, SENP6 block 86 | SENP8 conf-1 inactive | SENP6 confirm inactive | SENP7 confirm inactive | Casp3 select inactive | SENP luc ctr inactive | SENP8 conf-2 inactive
O=C(CCC(=O)Nc1ccccc1)NN=Cc1ccc2c(c1)OCO2	none (no result: SENP8 block-1, SENP8 block-2, SENP1 inh, SENP7 block, SENP6 block)
Cc1ccc(OCC(=O)O)c(-n2nc3ccccc3n2)c1	none
O=C(COC(=O)c1ccc([N+](=O)[O-])s1)NCCc1ccccc1	SENP8 block-1 68, SENP8 block-2 51, UCH37 DUB inh 81, SENP6 block 62 | SENP8 conf-1 84 | SENP6 confirm 86 | SENP7 confirm inactive | Casp3 select inactive | SENP luc ctr inactive | UCH37 reconfirm inactive | SENP8 conf-2 80

Screens from PubChem.
